Laboratory results reported in ChEMBL document CHEMBL3352548, “Small-molecule suppression of β-lactam resistance in multidrug-resistant gram-negative pathogens” (J Med Chem, 2014).

What was measured:
[1] = system: Acinetobacter baumannii; test: Antibacterial activity against Acinetobacter baumannii ATCC BAA-1605 assessed as meropenem MIC at 25 uM after 6 hrs in presence of 10% bovine plasma by time kill assay (Rvb meropenem MIC in absence of plasma= 2 ug/ml); type: functional; conditions: ATCC BAA-1605, 6 h
Method in brief: (§1)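 Meropenem MIC against A. baumannii BAA-1605 in CAMHB containing 10% bovine plasma, with compound held at fixed 15, 20, 25 or 30 μM. Parallel runs were done in CAMHB without plasma.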

[2] = Cytotoxicity against human HaCaT cells after 12 to 18 hrs by MTT assay; type: cell-based; conditions: read-out: TCID50
Method in brief: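 HaCaT keratinocytes were grown in 10% FBS–DMEM with penicillin/streptomycin, seeded at 8 × 10^4 cells/mL and grown overnight to 90% confluence. Serial dilutions (2.5 mM to 1.22 μM, duplicate) were applied overnight. MTT was added for 4 h in the dark, then SDS/HCl solubilizer for 12–18 h. Absorbance was read at 550 nm against a 670 nm reference.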

[3] = system: Acinetobacter baumannii; test: Antibacterial activity against Acinetobacter baumannii ATCC BAA-1605 assessed as meropenem MIC at 20 uM after 6 hrs in presence of 10% bovine plasma by time kill assay (Rvb meropenem MIC in absence of plasma= 4 ug/ml); type: functional; conditions: ATCC BAA-1605, 6 h; method in brief: as §1
[4] = system: Pseudomonas aeruginosa; test: Antibacterial activity against Pseudomonas aeruginosa PA53 assessed as fold reduction in ceftazidime MIC at 60 uM after 16 hrs by microdilution method; type: functional
Method in brief: (§2)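 MIC of each compound alone was determined first. Antibiotic MICs (imipenem or meropenem for A. baumannii; ceftazidime or meropenem for P. aeruginosa) were then measured with compound at fixed sub-MIC concentrations. Fold reduction is MIC without compound divided by MIC with compound.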

[5] = system: Pseudomonas aeruginosa; test: Antibacterial activity against Pseudomonas aeruginosa PA53 assessed as reduction in CFU at 60 uM after 6 hrs by time kill assay in presence of 4 ug/ml meropenem; type: functional
Method in brief: (§3)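 Time-kill: cultures were grown at 37 °C with shaking with compound (15 μM for BAA-1605, 60 μM for PA53), meropenem (1–32 μg/mL for BAA-1605, 1–64 μg/mL for PA53), or both. Samples taken at 2, 4, 6, 8 and 24 h were serially diluted in CAMHB, plated on nutrient agar, incubated overnight at 37 °C, and colonies counted.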

[6] = system: Pseudomonas aeruginosa; test: Antibacterial activity against Pseudomonas aeruginosa PA53 assessed as reduction in CFU at 60 uM after 6 hrs by time kill assay; type: functional; method in brief: as §3
[7] = system: Acinetobacter baumannii; test: Antibacterial activity against Acinetobacter baumannii ATCC BAA-1605 assessed as cell death at 15 uM after 16 hrs by checkerboard assay in presence of 50% bovine plasma; type: functional; conditions: ATCC BAA-1605, Plasma
Method in brief: (§4)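 A. baumannii BAA-1605 MIC of compound alone, measured in cation-adjusted Mueller–Hinton broth (CAMHB) supplemented with 10% or 50% bovine plasma.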

[8] = system: Acinetobacter baumannii; test: Antibacterial activity against Acinetobacter baumannii ATCC BAA-1605 assessed as reduction in CFU at 15 uM after 6 hrs by time kill assay; type: functional; method in brief: as §3
[9] = system: Acinetobacter baumannii; test: Antibacterial activity against Acinetobacter baumannii ATCC BAA-1605 assessed as cell death at 15 uM after 16 hrs by checkerboard assay in presence of 10% bovine plasma; type: functional; conditions: ATCC BAA-1605, Plasma; method in brief: as §4
[10] = system: Acinetobacter baumannii; test: Antibacterial activity against Acinetobacter baumannii ATCC BAA-1605 assessed as cell death at 15 uM after 16 hrs by checkerboard assay in presence of meropenem; type: functional
Method in brief: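 Checkerboard in CAMHB with BAA-1605 at 5 × 10^5 CFU/mL. Compound and meropenem were each serially two-fold diluted along perpendicular axes, with one […] row and column giving each agent's MIC alone. ΣFIC = (combination MIC/MIC alone) for compound plus the same for antibiotic. ≤0.5 was taken as synergy, 0.5–2 as indifference, ≥2 as antagonism.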

[11] = system: Acinetobacter baumannii; test: Antibacterial activity against Acinetobacter baumannii ATCC BAA-1605 assessed as fold reduction in meropenem MIC at 15 uM after 16 hrs by microdilution method; type: functional; method in brief: as §2
[12] = system: Acinetobacter baumannii; test: Antibacterial activity against Acinetobacter baumannii ATCC BAA-1605 assessed as reduction in CFU at 15 uM after 6 hrs by time kill assay in presence of 4 ug/ml meropenem; type: functional; method in brief: as §3
[13] = system: Acinetobacter baumannii; test: Antibacterial activity against Acinetobacter baumannii ATCC BAA-1605 assessed as fold reduction in imipenem MIC at 15 uM after 16 hrs by microdilution method; type: functional; method in brief: as §2
[14] = system: Acinetobacter baumannii; test: Antibacterial activity against Acinetobacter baumannii ATCC BAA-1605 assessed as reduction in CFU at 15 uM after 6 hrs by time kill assay in presence of 1 ug/ml meropenem; type: functional; method in brief: as §3
[15] = Hemolytic activity in sheep red blood cells up to 400 uM by UV spectrophotometry; type: ADME, cell-based, Ovis aries; conditions: erythrocyte
Method in brief: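 Mechanically defibrinated sheep blood cells were washed three times by centrifugation in PBS and diluted 10-fold. Compound in PBS was added and samples shaken at 200 rpm for 1 h at 37 °C. Supernatant was diluted 40-fold in water and read at 540 nm. PBS served as zero-lysis control and 1% Triton X as 100% lysis control.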

[16] = system: Pseudomonas aeruginosa; test: Antibacterial activity against Pseudomonas aeruginosa PA53 assessed as complete inhibition of bacterial growth after 16 hrs by microdilution method; type: functional; conditions: PA53, 16 h; method in brief: as §2
[17] = system: Acinetobacter baumannii; test: Antibacterial activity against Acinetobacter baumannii ATCC BAA-1605 assessed as complete inhibition of bacterial growth after 16 hrs by microdilution method; type: functional; conditions: ATCC BAA-1605, 16 h; method in brief: as §2
[18] = system: Acinetobacter baumannii; test: Antibacterial activity against Acinetobacter baumannii ATCC BAA-1605 assessed as meropenem MIC at 30 uM after 6 hrs in presence of 10% bovine plasma by time kill assay (Rvb meropenem MIC in absence of plasma= 0.5 ug/ml); type: functional; conditions: ATCC BAA-1605, 6 h; method in brief: as §1
[19] = system: Acinetobacter baumannii; test: Antibacterial activity against Acinetobacter baumannii ATCC BAA-1605 assessed as meropenem MIC at 15 uM after 6 hrs in presence of 10% bovine plasma by time kill assay (Rvb meropenem MIC in absence of plasma= 32 ug/ml); type: functional; conditions: ATCC BAA-1605, 6 h; method in brief: as §1
[20] = system: Pseudomonas aeruginosa; test: Antibacterial activity against Pseudomonas aeruginosa PA53 assessed as fold reduction in meropenem MIC at 60 uM after 16 hrs by microdilution method; type: functional; method in brief: as §2
[21] = system: Pseudomonas aeruginosa; test: Antibacterial activity against Pseudomonas aeruginosa PA53 assessed as reduction in CFU at 60 uM after 6 hrs by time kill assay in presence of 1 ug/ml meropenem; type: functional; method in brief: as §3

Compound: Cl.Nc1nc(-c2ccc(NC(=O)c3cc(Cl)cc(Cl)c3)cc2)c[nH]1
- MIC [1]: 8 µg/mL
- CC50 [2]: 387 µM
- MIC [3]: 16 µg/mL
- fold change (FC) [4]: 16
- fold change (FC) [5]: 3.2
- fold change (FC) [6]: 2.49
- MIC [7]: 200 µM
- fold change (FC) [8]: 2.53
- MIC [9]: 50 µM
- fractional inhibitory concentration index (FICI) [10]: 0.375
- fold change (FC) [11]: 8
- fold change (FC) [12]: 4
- fold change (FC) [13]: 8
- fold change (FC) [14]: 4
- Activity [15]: Non-toxic
- MIC [16]: > 200 µM
- MIC [17]: 50 µM
- MIC [18]: 0.5 µg/mL
- MIC [19]: 32 µg/mL
- fold change (FC) [20]: 8
- fold change (FC) [21]: 3.2
